From ChEMBL document CHEMBL1955865, “Synthesis of novel spirooxindole derivatives by one pot multicomponent reaction and their antimicrobial activity” (2012)
≈ marks a conversion by molar mass, not a printed value. Calls of active or inactive are those of the source. The rule behind the calls is not given here.

Experiments:
Staphylococcus aureus [1] = test: Antibacterial activity against methicillin-resistant Staphylococcus aureus at 10 ug/disc after 24 hrs by disc diffusion assay; format: functional; conditions: read-out: IZ
How it was run: (§1)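 Streptomycin positive-control discs at 10 μg/disc on Mueller Hinton agar, swabbed with bacteria grown 24 h at 37 °C in MHB and diluted to about 10^4 CFU/ml. Discs stood 30 min at room temperature, then plates were incubated 24 h at 37 °C. Inhibition zones were measured in mm; experiment repeated twice.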

Proteus vulgaris [2] = test: Antibacterial activity against Proteus vulgaris MTCC 1771 after 24 hrs by twofold serial dilution method; format: functional; conditions: MTCC 1771, 24 h
How it was run: (§2)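 Bacteria grown in Mueller Hinton broth for 24 h at 37 °C and diluted to about 10^4 CFU/ml. Compound in 2% DMSO was serially diluted two-fold (1000 to 15.62 µg/ml) in medium in 96-well plates and inoculated. Plates were incubated 24 h at 37 °C. 5 µl of broth was spotted onto MHA, and MIC was taken as the lowest concentration with no visible growth on agar.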

[3] = test system: Salmonella enterica subsp. enterica serovar Paratyphi B; test: Antibacterial activity against Salmonella paratyphi B at 10 ug/disc after 24 hrs by disc diffusion assay; format: functional; conditions: read-out: IZ; how it was run: as §1
Micrococcus luteus [4] = test: Antibacterial activity against Micrococcus luteus after 24 hrs by twofold serial dilution method; format: functional; how it was run: as §2
Staphylococcus aureus [5] = test: Antibacterial activity against Staphylococcus aureus MTCC 96 after 24 hrs by twofold serial dilution method; format: functional; conditions: MTCC 96, 24 h; how it was run: as §2
[6] = test system: Salmonella enterica subsp. enterica serovar Paratyphi B; test: Antibacterial activity against Salmonella paratyphi B after 24 hrs by twofold serial dilution method; format: functional
How it was run: (§3)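 Broth microdilution in MHB following the standard bacterial reference method. Compound was dissolved in DMSO (2%) and serially diluted two-fold from 1000 to 15.62 µg/ml in 96-well plates, with an inoculum of about 10^4 CFU/ml. Streptomycin and ciprofloxacin were positive controls. After 24 h at 37 °C, 5 µl of broth was subcultured on MHA. MIC was the lowest concentration without visible growth on agar.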

Klebsiella aerogenes [7] = test: Antibacterial activity against Enterobacter aerogenes MTCC 111 after 24 hrs by twofold serial dilution method; format: functional; conditions: MTCC 111, 24 h; how it was run: as §2
Klebsiella pneumoniae [8] = test: Antibacterial activity against Klebsiella pneumoniae MTCC 109 after 24 hrs by twofold serial dilution method; format: functional; conditions: MTCC 109, 24 h; how it was run: as §2
Salmonella typhimurium [9] = test: Antibacterial activity against Salmonella Typhimurium MTCC 1251 after 24 hrs by two-fold serial dilution method; format: functional, Salmonella enterica subsp. enterica serovar Typhimurium; conditions: Salmonella enterica, MTCC 1251, 24 h; how it was run: as §2
Staphylococcus aureus [10] = test: Antibacterial activity against Staphylococcus aureus MTCC 96 at 10 ug/disc after 24 hrs by disc diffusion assay; format: functional; conditions: MTCC 96, 24 h, read-out: IZ
How it was run: (§4)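 Streptomycin positive-control discs (10 µg/disc) on Mueller Hinton agar swabbed with bacterial culture (about 10^4 CFU/ml). Discs stood 30 min at room temperature, then plates were incubated 24 h at 37 °C. Zones of inhibition were recorded in mm, and the experiment was repeated twice.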

Proteus vulgaris [11] = test: Antibacterial activity against Proteus vulgaris MTCC 1771 at 10 ug/disc after 24 hrs by disc diffusion assay; format: functional; conditions: MTCC 1771, 24 h, read-out: IZ; how it was run: as §4
Klebsiella pneumoniae [12] = test: Antibacterial activity against Klebsiella pneumoniae MTCC 109 at 10 ug/disc after 24 hrs by disc diffusion assay; format: functional; conditions: MTCC 109, 24 h, read-out: IZ; how it was run: as §4
Salmonella typhimurium [13] = test: Antibacterial activity against Salmonella Typhimurium MTCC 1251 at 10 ug/disc after 24 hrs by disc diffusion assay; format: functional, Salmonella enterica subsp. enterica serovar Typhimurium; conditions: Salmonella enterica, MTCC 1251, 24 h; read-out: IZ; how it was run: as §4
Klebsiella aerogenes [14] = test: Antibacterial activity against Enterobacter aerogenes MTCC 111 at 10 ug/disc after 24 hrs by disc diffusion assay; format: functional; conditions: MTCC 111, 24 h, read-out: IZ; how it was run: as §4
Staphylococcus aureus [15] = test: Antibacterial activity against methicillin-resistant Staphylococcus aureus after 24 hrs by twofold serial dilution method; format: functional; how it was run: as §3
Micrococcus luteus [16] = test: Antibacterial activity against Micrococcus luteus at 10 ug/disc after 24 hrs by disc diffusion assay; format: functional; conditions: read-out: IZ; how it was run: as §4
Micrococcus luteus [17] = test: Antibacterial activity against Micrococcus luteus at 1000 ug/disc after 24 hrs by disc diffusion assay; format: functional; conditions: read-out: IZ
How it was run: (§5)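 Disc diffusion on Mueller Hinton agar. Cultures (about 10^4 CFU/ml) were swabbed on and dried 10 min. Discs loaded at 1000 µg/disc were left 30 min at room temperature for diffusion, with a solvent negative control. Plates were incubated 24 h at 37 °C. Inhibition zones were measured in mm, and the experiment was done twice.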

Salmonella typhimurium [18] = test: Ratio of ciprofloxacin MIC to compound MIC for Salmonella Typhimurium MTCC 1251; format: functional, Salmonella enterica subsp. enterica serovar Typhimurium
Salmonella typhimurium [19] = test: Antibacterial activity against Salmonella Typhimurium MTCC 1251 at 1000 ug/disc after 24 hrs by disc diffusion assay; format: functional, Salmonella enterica subsp. enterica serovar Typhimurium; conditions: Salmonella enterica, MTCC 1251, 24 h; read-out: IZ; how it was run: as §5
Candida albicans [20] = test: Antifungal activity against Candida albicans MTCC 227 after 48 to 72 hrs by twofold serial dilution method; format: functional
How it was run: (§6)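 Broth two-fold serial dilution, 1000 to 15.62 µg/ml, with compound dissolved in 2% DMSO, in 96-well plates. Filamentous fungal spores came from 10-day SDA slants at 28 °C, and yeast from SDB grown 48 h at 28 °C. Incubation was 48-72 h at 28 °C. MIC was the lowest concentration with no visible fungal growth.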

Klebsiella aerogenes [21] = test: Antibacterial activity against Enterobacter aerogenes MTCC 111 at 1000 ug/disc after 24 hrs by disc diffusion assay; format: functional; conditions: MTCC 111, 24 h, read-out: IZ; how it was run: as §5
Candida albicans [22] = test: Ratio of fluconazole MIC to compound MIC for Candida albicans MTCC 227; format: functional
Candida albicans [23] = test: Antifungal activity against Candida albicans MTCC 227 at 1000 ug/disc after 48 hrs by disc diffusion assay; format: functional; conditions: MTCC 227, 48 h, read-out: IZ
How it was run: (§7)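 Fungal disc diffusion with inoculum from SDA spores (filamentous) or SDB culture (yeast). Test cultures were swabbed on agar, and discs at 1000 µg/disc were left 30 min at room temperature, with a solvent negative control. Plates were incubated 48 h at 27 °C. Zone of inhibition was measured in mm, and the experiment was repeated twice.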

[24] = Antifungal activity against Malassezia pachydermatis at 1000 ug/disc after 48 hrs by disc diffusion assay; format: functional; how it was run: as §7
[25] = test system: Salmonella enterica subsp. enterica serovar Paratyphi B; test: Antibacterial activity against Salmonella paratyphi B at 1000 ug/disc after 24 hrs by disc diffusion assay; format: functional; conditions: read-out: IZ
How it was run: (§8)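 Disc diffusion on Mueller Hinton agar. Bacteria were grown 24 h at 37 °C in MHB and diluted to about 10^4 CFU/ml, swabbed onto plates and dried 10 min. Discs were loaded at 1000 μg/disc and held 30 min at room temperature for diffusion. Solvent served as negative control. After 24 h at 37 °C, inhibition zones were read in mm; run twice.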

Staphylococcus aureus [26] = test: Antibacterial activity against methicillin-resistant Staphylococcus aureus at 1000 ug/disc after 24 hrs by disc diffusion assay; format: functional; conditions: read-out: IZ; how it was run: as §8
[27] = Antifungal activity against Malassezia pachydermatis after 48 to 72 hrs by twofold serial dilution method; format: functional; how it was run: as §6
Botrytis cinerea [28] = test: Antifungal activity against Botrytis cinerea at 1000 ug/disc after 48 hrs by disc diffusion assay; format: functional; conditions: read-out: IZ; how it was run: as §7
Klebsiella pneumoniae [29] = test: Antibacterial activity against Klebsiella pneumoniae MTCC 109 at 1000 ug/disc after 24 hrs by disc diffusion assay; format: functional; conditions: MTCC 109, 24 h, read-out: IZ; how it was run: as §5
Micrococcus luteus [30] = test: Ratio of ciprofloxacin MIC to compound MIC for Micrococcus luteus; format: functional
Staphylococcus aureus [31] = test: Ratio of ciprofloxacin MIC to compound MIC for methicillin-resistant Staphylococcus aureus; format: functional
Botrytis cinerea [32] = test: Antifungal activity against Botrytis cinerea after 48 to 72 hrs by twofold serial dilution method; format: functional; how it was run: as §6
Staphylococcus aureus [33] = test: Antibacterial activity against Staphylococcus aureus MTCC 96 at 1000 ug/disc after 24 hrs by disc diffusion assay; format: functional; conditions: MTCC 96, 24 h, read-out: IZ; how it was run: as §5
Staphylococcus aureus [34] = test: Ratio of streptomycin MIC to compound MIC for methicillin-resistant Staphylococcus aureus; format: functional
Proteus vulgaris [35] = test: Antibacterial activity against Proteus vulgaris MTCC 1771 at 1000 ug/disc after 24 hrs by disc diffusion assay; format: functional; conditions: MTCC 1771, 24 h, read-out: IZ; how it was run: as §5

## CN[C@@H]1[C@H](O[C@H]2[C@H](O[C@H]3[C@H](O)[C@@H](O)[C@H](N=C(N)N)[C@@H](O)[C@@H]3N=C(N)N)O[C@@H](C)[C@]2(O)C=O)O[C@@H](CO)[C@H](O)[C@H]1O [STREPTOMYCIN]
Staphylococcus aureus [1]
  zone of inhibition at 10 µg/disc: 20 mm
Proteus vulgaris [2]
  MIC: 6.25 µg/mL (≈ 10.7 µM)
[3]
  zone of inhibition at 10 µg/disc: 17 mm
Micrococcus luteus [4]
  MIC: 6.25 µg/mL (≈ 10.7 µM)
Staphylococcus aureus [5]
  MIC: 6.25 µg/mL (≈ 10.7 µM)
[6]
  MIC: inactive
Klebsiella aerogenes [7]
  MIC: 25 µg/mL (≈ 43 µM)
Klebsiella pneumoniae [8]
  MIC: 6.25 µg/mL (≈ 10.7 µM)
Salmonella typhimurium [9]
  MIC: 30 µg/mL (≈ 51.6 µM)
Staphylococcus aureus [10]
  zone of inhibition at 10 µg/disc: 16 mm
Proteus vulgaris [11]
  zone of inhibition at 10 µg/disc: 22 mm
Klebsiella pneumoniae [12]
  zone of inhibition at 10 µg/disc: 20 mm
Salmonella typhimurium [13]
  zone of inhibition at 10 µg/disc: 23 mm
Klebsiella aerogenes [14]
  zone of inhibition at 10 µg/disc: 22 mm
Staphylococcus aureus [15]
  MIC: > 100 µg/mL
Micrococcus luteus [16]
  zone of inhibition at 10 µg/disc: 23 mm

## CC(=O)N1C(=O)C2(C3=C(CN2C)C(=O)c2ccccc2C3=O)c2ccccc21 (stereo not drawn)
Micrococcus luteus [17]
  zone of inhibition at 1000 µg/disc: 22 mm
Salmonella typhimurium [18]
  Ratio: >6.4
Salmonella typhimurium [19]
  zone of inhibition at 1000 µg/disc: 24 mm
Proteus vulgaris [2]
  MIC: < 15.6 µg/mL
Candida albicans [20]
  MIC: 31.2 µg/mL (≈ 83.9 µM)
Micrococcus luteus [4]
  MIC: 15.6 µg/mL (≈ 41.9 µM)
Klebsiella aerogenes [21]
  zone of inhibition at 1000 µg/disc: 21 mm
Candida albicans [22]
  Ratio: >3.2
Candida albicans [23]
  zone of inhibition at 1000 µg/disc: 18 mm
[24]
  inhibition zone (IZ): 19 mm
Staphylococcus aureus [5]
  MIC: 31.2 µg/mL (≈ 83.9 µM)
[6]
  MIC: < 15.6 µg/mL
[25]
  zone of inhibition at 1000 µg/disc: 28 mm
Klebsiella aerogenes [7]
  MIC: 15.6 µg/mL (≈ 41.9 µM)
Klebsiella pneumoniae [8]
  MIC: 15.6 µg/mL (≈ 41.9 µM)
Staphylococcus aureus [26]
  zone of inhibition at 1000 µg/disc: 16 mm
[27]
  MIC: 15.6 µg/mL (≈ 41.9 µM)
Botrytis cinerea [28]
  zone of inhibition at 1000 µg/disc: 15 mm
Salmonella typhimurium [9]
  MIC: 15.6 µg/mL (≈ 41.9 µM)
Klebsiella pneumoniae [29]
  zone of inhibition at 1000 µg/disc: 24 mm
Micrococcus luteus [30]
  Ratio: >6.4
Staphylococcus aureus [31]
  Ratio: >1.6
Botrytis cinerea [32]
  MIC: 125 µg/mL (≈ 336 µM)
Staphylococcus aureus [33]
  zone of inhibition at 1000 µg/disc: 18 mm
Staphylococcus aureus [34]
  Ratio: >1.6
Staphylococcus aureus [15]
  MIC: 62.5 µg/mL (≈ 168 µM)
Proteus vulgaris [35]
  zone of inhibition at 1000 µg/disc: 26 mm
